Measurements collected from several papers.
Protocols differ between the studies behind these lines.
Target: Histamine H1 receptor (HRH1, Homo sapiens, UniProt P35367)

SMILES	test	setting	Ki [nM]
CN1CCC(=C2c3ccccc3CCc3cccnc32)CC1	cell-free assay	–	0.0631
O=C1CCCc2cc(OCc3ccc(OCCCN4CCCCC4)cc3)ccc21	ligand displacement, radioligand	cell membranes	1970
CC(C)c1nc2cc(OCCCCN3CCN(c4cccc5c4OCCO5)CC3)ccc2s1	ligand displacement, radioligand	–	52
Clc1ccc(CCCOCCCN2CCCCC2)cc1	ligand displacement, radioligand	cell membranes	> 10000
CN1CCC(=C(c2ccccc2)c2ccccc2)CC1	cell-free assay, radioligand	–	3.16
O=C1NC(=O)C(c2ccccc2)(c2ccc(OCCCN3CCCCC3)cc2)N1 (centres unmarked)	ligand displacement, radioligand	cell membranes	6150
CN1CCC(C2c3ccccc3CCc3ccccc32)CC1	cell-free assay, radioligand	–	0.631
O=C1CCCc2cc(OCCCN3CCCCC3)ccc21	ligand displacement, radioligand	cell membranes	3470
CCCNc1nc2ccccc2n1Cc1ccc(Cl)cc1	cell-free assay, radioligand	–	6.2
CN(C)c1ccc(/C=C2\CCc3ccc(OCc4ccc(OCCCN5CCCCC5)cc4)cc3C2=O)cc1	ligand displacement, radioligand	cell membranes	4230
CN1CCC(=C2c3ccccc3CCc3ccccc32)CC1	cell-free assay, radioligand	–	0.251
Cc1nc2cc(OCCCCN3CCN(c4cccc(Cl)c4Cl)CC3)ccc2s1	ligand displacement, radioligand	–	57
CCCCN1CCC(COC(=O)c2ccc(N)c(OCF)c2)CC1	cell-free assay, radioligand	–	> 10000
CN(C)c1ccc(/C=C/C=C2\CCc3cc(OCCCN4CCCCC4)ccc3C2=O)cc1	ligand displacement, radioligand	cell membranes	881
